The M2OR odorant receptor database
Substitutions are numbered along the chain they refer to.

How the values were obtained:
Conditions in all cases: stereoisomer not certain
OR8U3 (Homo sapiens) = target: T1, OR8U3 (Homo sapiens) (UniProt Q8NH85)
T1 sequence (whole entry): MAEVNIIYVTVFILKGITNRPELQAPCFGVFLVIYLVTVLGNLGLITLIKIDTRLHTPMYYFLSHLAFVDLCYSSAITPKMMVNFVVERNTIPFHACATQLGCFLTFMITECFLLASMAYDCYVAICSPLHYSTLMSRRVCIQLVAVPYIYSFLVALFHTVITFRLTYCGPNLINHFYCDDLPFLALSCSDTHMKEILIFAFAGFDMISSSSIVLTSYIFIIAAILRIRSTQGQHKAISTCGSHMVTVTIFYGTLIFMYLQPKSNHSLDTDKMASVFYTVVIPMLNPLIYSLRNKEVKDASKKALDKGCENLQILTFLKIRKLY
Method in brief: (§1)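 Each receptor–molecule pair is labelled responsive or non-responsive (inactive) according to whether the original authors judged the measured signal statistically different from baseline. The data were taken from the main text and supplementary material of published papers and checked for typos and inconsistencies. Assay methods differed by source, with transient luciferase assays in mammalian cell lines being common.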

OR8U1 (Homo sapiens) = target: T2, OR8U1 (Homo sapiens) (UniProt Q8NH10)
T2 sequence (whole entry): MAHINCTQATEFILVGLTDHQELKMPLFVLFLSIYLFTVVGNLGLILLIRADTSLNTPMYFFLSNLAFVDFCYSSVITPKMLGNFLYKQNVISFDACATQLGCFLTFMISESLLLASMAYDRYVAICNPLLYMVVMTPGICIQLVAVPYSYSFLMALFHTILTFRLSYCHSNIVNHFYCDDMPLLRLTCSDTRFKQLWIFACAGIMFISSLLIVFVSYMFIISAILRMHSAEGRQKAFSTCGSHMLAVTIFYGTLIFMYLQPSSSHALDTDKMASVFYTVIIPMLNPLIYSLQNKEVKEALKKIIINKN
Method in brief: as §1

OR8U8 [1] = system: T3, OR8U8
T3 sequence (whole entry): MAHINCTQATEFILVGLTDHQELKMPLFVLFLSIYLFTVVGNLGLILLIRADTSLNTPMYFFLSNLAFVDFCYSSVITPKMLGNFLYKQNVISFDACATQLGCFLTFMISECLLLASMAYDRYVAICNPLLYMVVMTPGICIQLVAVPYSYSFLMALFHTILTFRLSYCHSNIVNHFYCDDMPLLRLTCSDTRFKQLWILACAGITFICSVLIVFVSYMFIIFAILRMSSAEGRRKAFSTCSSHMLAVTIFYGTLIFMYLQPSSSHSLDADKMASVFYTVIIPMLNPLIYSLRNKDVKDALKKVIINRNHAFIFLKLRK
Method in brief: as §1

OR8U8 [2] = system: T4, OR8U8; remark: listed apart in the source
T4 sequence (whole entry): T3 sequence (whole entry) with H20R, C112S, R165C
Method in brief: as §1

OR8U9 (Homo sapiens) = target: T5, OR8U9 (Homo sapiens) (UniProt P0C7N5)
T5 sequence (whole entry): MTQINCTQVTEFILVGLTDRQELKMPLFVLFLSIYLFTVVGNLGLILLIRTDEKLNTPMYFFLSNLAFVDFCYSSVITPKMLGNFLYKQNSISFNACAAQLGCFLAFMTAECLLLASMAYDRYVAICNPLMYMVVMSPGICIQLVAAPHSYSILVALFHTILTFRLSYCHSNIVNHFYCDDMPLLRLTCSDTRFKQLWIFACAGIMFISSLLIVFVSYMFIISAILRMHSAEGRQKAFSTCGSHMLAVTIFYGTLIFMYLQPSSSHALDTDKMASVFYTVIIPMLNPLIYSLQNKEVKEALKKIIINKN
Method in brief: as §1

OR8U9 T2A Q3H Q293R = system: T6, OR8U9 T2A Q3H Q293R
T6 sequence (whole entry): T5 sequence (whole entry) with T2A, Q3H, Q293R
Method in brief: as §1

OR8U9 = system: T7, OR8U9
T7 sequence (whole entry): T5 sequence (whole entry) with Q293R
Method in brief: as §1

OR9A2 (Homo sapiens) = target: T8, OR9A2 (Homo sapiens) (UniProt Q8NGT5)
T8 sequence (whole entry): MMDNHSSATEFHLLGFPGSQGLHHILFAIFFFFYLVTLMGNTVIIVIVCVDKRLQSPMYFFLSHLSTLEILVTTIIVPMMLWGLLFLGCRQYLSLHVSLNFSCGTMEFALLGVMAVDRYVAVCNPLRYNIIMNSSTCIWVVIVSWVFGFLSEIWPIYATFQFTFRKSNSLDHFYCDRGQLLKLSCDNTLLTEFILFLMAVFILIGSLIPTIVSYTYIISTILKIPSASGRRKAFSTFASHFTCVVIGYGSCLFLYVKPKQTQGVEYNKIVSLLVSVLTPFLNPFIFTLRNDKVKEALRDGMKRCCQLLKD
Method in brief: as §1

OR9A2 C304Y = system: T9, OR9A2 C304Y
T9 sequence (whole entry): T8 sequence (whole entry) with C304Y
Method in brief: as §1

OR9A4 (Homo sapiens) = target: T10, OR9A4 (Homo sapiens) (UniProt Q8NGU2)
T10 sequence (whole entry): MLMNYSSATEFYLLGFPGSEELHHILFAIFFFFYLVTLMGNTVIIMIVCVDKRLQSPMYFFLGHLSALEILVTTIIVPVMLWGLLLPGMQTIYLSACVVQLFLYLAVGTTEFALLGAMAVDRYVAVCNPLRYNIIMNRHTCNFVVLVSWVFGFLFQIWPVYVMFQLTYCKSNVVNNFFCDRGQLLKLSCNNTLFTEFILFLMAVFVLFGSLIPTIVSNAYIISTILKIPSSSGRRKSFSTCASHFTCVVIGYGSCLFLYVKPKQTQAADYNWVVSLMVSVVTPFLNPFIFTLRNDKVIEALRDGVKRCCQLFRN
Method in brief: as §1

OR9G1 (Homo sapiens) = target: T11, OR9G1 (Homo sapiens) (UniProt Q8NH87)
T11 sequence (whole entry): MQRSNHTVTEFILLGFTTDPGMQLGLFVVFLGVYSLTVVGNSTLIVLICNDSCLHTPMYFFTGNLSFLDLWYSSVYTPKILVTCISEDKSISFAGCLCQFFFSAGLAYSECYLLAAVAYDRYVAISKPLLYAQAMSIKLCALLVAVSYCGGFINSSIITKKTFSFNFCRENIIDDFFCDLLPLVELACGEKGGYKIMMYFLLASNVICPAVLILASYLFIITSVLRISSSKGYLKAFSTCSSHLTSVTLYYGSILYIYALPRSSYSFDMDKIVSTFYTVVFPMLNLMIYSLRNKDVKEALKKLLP
Method in brief: as §1

OR9G4 (Homo sapiens) = target: T12, OR9G4 (Homo sapiens) (UniProt Q8NGQ1)
T12 sequence (whole entry): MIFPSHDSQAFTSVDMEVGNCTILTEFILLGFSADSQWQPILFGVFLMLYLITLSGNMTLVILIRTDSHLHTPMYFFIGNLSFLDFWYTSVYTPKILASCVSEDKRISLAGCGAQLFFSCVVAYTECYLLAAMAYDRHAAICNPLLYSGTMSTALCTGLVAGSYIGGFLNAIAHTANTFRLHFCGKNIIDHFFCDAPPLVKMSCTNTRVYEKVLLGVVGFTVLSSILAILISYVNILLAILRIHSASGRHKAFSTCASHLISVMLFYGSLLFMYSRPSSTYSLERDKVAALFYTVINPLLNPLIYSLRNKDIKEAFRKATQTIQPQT
Method in brief: as §1

OR9G4 H6Y N206D V222A = system: T13, OR9G4 H6Y N206D V222A
T13 sequence (whole entry): T12 sequence (whole entry) with H6Y, N206D, V222A
Method in brief: as §1

OR9G4 N206D V222A = system: T14, OR9G4 N206D V222A
T14 sequence (whole entry): T12 sequence (whole entry) with N206D, V222A
Method in brief: as §1

OR9G9 = system: T15, OR9G9
T15 sequence (whole entry): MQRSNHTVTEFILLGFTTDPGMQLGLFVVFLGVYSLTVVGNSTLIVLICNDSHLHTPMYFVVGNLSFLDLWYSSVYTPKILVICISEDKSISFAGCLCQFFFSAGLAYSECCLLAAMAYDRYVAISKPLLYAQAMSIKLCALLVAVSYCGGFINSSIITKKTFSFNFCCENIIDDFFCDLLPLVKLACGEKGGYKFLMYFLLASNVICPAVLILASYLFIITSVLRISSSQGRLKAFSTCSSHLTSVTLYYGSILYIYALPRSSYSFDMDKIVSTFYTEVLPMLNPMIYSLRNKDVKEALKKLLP
Method in brief: as §1

OR9I1 (Homo sapiens) = target: T16, OR9I1 (Homo sapiens) (UniProt Q8NGQ6)
T16 sequence (whole entry): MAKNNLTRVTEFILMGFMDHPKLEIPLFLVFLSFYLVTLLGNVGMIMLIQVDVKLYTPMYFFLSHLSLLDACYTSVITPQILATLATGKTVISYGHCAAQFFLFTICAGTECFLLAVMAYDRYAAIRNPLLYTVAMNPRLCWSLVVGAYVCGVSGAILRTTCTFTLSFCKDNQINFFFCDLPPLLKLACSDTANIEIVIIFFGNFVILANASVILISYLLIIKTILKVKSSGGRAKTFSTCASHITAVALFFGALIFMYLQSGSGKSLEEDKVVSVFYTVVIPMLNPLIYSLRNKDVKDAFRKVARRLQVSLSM
Method in brief: as §1

OR9K2 (Homo sapiens) = target: T17, OR9K2 (Homo sapiens) (UniProt Q8NGE7)
T17 sequence (whole entry): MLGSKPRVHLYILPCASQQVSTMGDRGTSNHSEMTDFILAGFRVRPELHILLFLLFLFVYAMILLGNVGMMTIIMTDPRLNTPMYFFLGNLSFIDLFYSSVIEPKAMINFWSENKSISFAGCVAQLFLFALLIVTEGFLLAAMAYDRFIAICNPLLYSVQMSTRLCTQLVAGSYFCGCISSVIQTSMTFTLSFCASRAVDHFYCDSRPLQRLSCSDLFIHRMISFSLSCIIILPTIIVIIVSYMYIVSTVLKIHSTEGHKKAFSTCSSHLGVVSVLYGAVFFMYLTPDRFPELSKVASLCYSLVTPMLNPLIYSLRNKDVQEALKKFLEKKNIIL
Method in brief: as §1

OR9K2 R207H = system: T18, OR9K2 R207H
T18 sequence (whole entry): T17 sequence (whole entry) with R207H
Method in brief: as §1

OR8U8 (Homo sapiens) = target: T19, OR8U8 (Homo sapiens) (UniProt P0C7N1)
T19 sequence (whole entry): T3 sequence (whole entry) with I109V, C112S
Method in brief: as §1

OR9G9 (Homo sapiens) = target: T20, OR9G9 (Homo sapiens) (UniProt P0C7N8)
T20 sequence (whole entry): T15 sequence (whole entry) with G193C
Method in brief: as §1

Measured: odorant receptor agonist call

O=C1CCOc2ccccc21
active: OR8U3 (Homo sapiens)

CCCC(S)CCOC(C)=O (centres undefined)
not listed: OR8U8 (Homo sapiens) | OR9G9 (Homo sapiens)
inactive: all other assays above

CC(CO)CS (centres undefined)
inactive: OR8U1 (Homo sapiens) | OR8U3 (Homo sapiens) | OR8U8 (Homo sapiens) | OR8U9 (Homo sapiens) | OR9A2 (Homo sapiens) | OR9A4 (Homo sapiens) | OR9G1 (Homo sapiens) | OR9G4 (Homo sapiens) | OR9G9 (Homo sapiens) | OR9I1 (Homo sapiens) | OR9K2 (Homo sapiens)

CC1=NC(C)C(C)S1 (centres undefined)
not listed: OR8U8 (Homo sapiens) | OR9G9 (Homo sapiens)
inactive: all other assays above

CCC(S)C(C)CO (centres undefined)
inactive: OR8U1 (Homo sapiens) | OR8U3 (Homo sapiens) | OR8U8 (Homo sapiens) | OR8U9 (Homo sapiens) | OR9A2 (Homo sapiens) | OR9A4 (Homo sapiens) | OR9G1 (Homo sapiens) | OR9G4 (Homo sapiens) | OR9G9 (Homo sapiens) | OR9I1 (Homo sapiens) | OR9K2 (Homo sapiens)

CCCCCC(=O)C(C)C(C)=O (centres undefined)
inactive: OR8U1 (Homo sapiens) | OR8U3 (Homo sapiens) | OR8U8 (Homo sapiens) | OR8U9 (Homo sapiens) | OR9A2 (Homo sapiens) | OR9A4 (Homo sapiens) | OR9G1 (Homo sapiens) | OR9G4 (Homo sapiens) | OR9G9 (Homo sapiens) | OR9I1 (Homo sapiens) | OR9K2 (Homo sapiens)

CCCCCCC=CCCC=O
not listed: OR8U8 [1] | OR8U8 [2] | OR9G9 | OR9K2 (Homo sapiens)
inactive: all other assays above

O=c1ccc2ccccc2o1
active: OR8U3 (Homo sapiens)

CC1CCCCCCCCCCCCC(=O)C1 (centres undefined)
inactive: OR8U1 (Homo sapiens) | OR8U3 (Homo sapiens) | OR8U8 (Homo sapiens) | OR8U9 (Homo sapiens) | OR9A2 (Homo sapiens) | OR9A4 (Homo sapiens) | OR9G1 (Homo sapiens) | OR9G4 (Homo sapiens) | OR9G9 (Homo sapiens) | OR9I1 (Homo sapiens) | OR9K2 (Homo sapiens)

CCCCCC(S)C(C)CO (centres undefined)
inactive: OR8U1 (Homo sapiens) | OR8U3 (Homo sapiens) | OR8U8 (Homo sapiens) | OR8U9 (Homo sapiens) | OR9A2 (Homo sapiens) | OR9A4 (Homo sapiens) | OR9G1 (Homo sapiens) | OR9G4 (Homo sapiens) | OR9G9 (Homo sapiens) | OR9I1 (Homo sapiens) | OR9K2 (Homo sapiens)
